Bioassay records as filed in PubChem.
Most compounds without a hit are left out; they make up all but 1.5% or so of the library.
TbHK1 inh: blocks Trypanosoma brucei hexokinase 1 activity; inhibition, % at 10 µM; AID 1430; recombinant TbHK1, G6PDH-coupled NADH A340; actives 0.11% (n = 220,000);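 active = inhibition of 50% or more in the single-dose primary screen; inactive = inhibition below 50%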
Rad51 HR inh: Rad51 (human) homologous recombination inhibition; Q06609; hRad51 DNA strand exchange, fluorescence dequenching; inhibition, % at 10 µM; actives 0.085% (n = 200,000); AID 1385;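 active = inhibition above 40% at the single screening dose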;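 also: 0% = DMSO control wells and 100% = blanks with heterologous ssDNA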
Target sequence (Q06609 whole entry, looked up): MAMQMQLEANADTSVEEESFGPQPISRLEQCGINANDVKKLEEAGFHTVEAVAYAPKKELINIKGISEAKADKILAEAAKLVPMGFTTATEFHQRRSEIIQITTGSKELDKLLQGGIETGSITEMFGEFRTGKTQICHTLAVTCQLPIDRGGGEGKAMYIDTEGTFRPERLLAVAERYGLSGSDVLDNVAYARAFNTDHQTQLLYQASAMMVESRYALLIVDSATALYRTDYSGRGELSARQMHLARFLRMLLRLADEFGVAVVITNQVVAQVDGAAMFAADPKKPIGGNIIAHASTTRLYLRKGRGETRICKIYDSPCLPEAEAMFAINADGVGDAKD
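Test system: preformed human Rad51 ssDNA filaments; also added: Donor/quencher-labelled 47-bp dsDNA substrate; doses: 10 µM final, single point; times: 37 °C 15-min filament assembly, 30-min compound preincubation, 15-min exchange; detection: FRET fluorescence dequenching, excitation 485 nm, emission 520 nm; read-out basis: Fluorescence-based percent inhibition, control- and blank-normalised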
bCat nuc transl: alters nuclear translocation of beta-catenin in HeLa cells; immunofluorescence imaging; nuclear translocation activity, % at 5 µM; actives 0.3% (n = 190,000);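 active = nuclear translocation activity above 50% at 5 µM, with a well cell count of 50 or more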;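 also: per-cell ratio of nuclear to cytoplasmic median beta-catenin stain intensity; plate controls were DMSO negative control for no effect and GSK-3 inhibitor IX positive control for full effect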
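Technique: fluorescence imaging of beta-catenin antibody stain plus DAPI / Material: human HeLa cell line / Incubation: compound treatment 24 h, 37°C, 5% CO2 / Read-out basis: % activation of per-cell nuclear versus cytoplasmic median beta-catenin signal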
MT stabilize HCS: stabilizes microtubules in HeLa cells; HeLa tubulin immunostaining HCS, 24 h; share of cells brighter than vehicle mean+2SD; % tubulin-high responders, % at 10 µM; actives 0.83% (n = 200,000); AID 2205;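 active = plate Z-score above 3 for both tubulin-high and condensed-nucleus cell shares, with cell loss under 80%, at 10 µM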;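 also: anti alpha tubulin signal scored within the nucleus-defined area of each cell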
Dynein transport: blocks dynein driven cargo transport along microtubules | 3617.4 mouse cells, GR-EGFP nuclear translocation imaging; test concentration mostly 20 µM; stimulated with dexamethasone, 1 µM; hits give low values | z-score, hits read low | actives 0.47% (n = 220,000);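 active = plate z-score of nuclear minus cytoplasmic receptor signal below a set negative limit, without overly bright fluorescence or cell loss, cut at about -3.5 in these data, passing the limit was not always enough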;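 also: z-score of nuclear minus cytoplasmic ring GR-EGFP intensity difference per well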
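Buffer or medium: tet-free medium with charcoal-stripped serum / Also added: dexamethasone agonist, 1.0 µM final, for 30 min / Timing: induction 48 h, compound 1 h, agonist 30 min / Measured by: high-content fluorescence imaging after fixation / Read-out: nuclear-to-cytoplasmic GR-EGFP distribution per well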
Active calls of the source: *.

For Cc1cc(C)c(S(=O)(=O)Nc2ccc3c4c(cccc24)CC3)c(C)c1 the results were TbHK1 inh 5.0, Rad51 HR inh -10.0, bCat nuc transl 0.3, MT stabilize HCS 15.1 and Dynein transport -0.207.
Screening Cc1c(NC(=O)COC(=O)c2ccc(Br)o2)c(=O)n(-c2ccccc2)n1C returned TbHK1 inh -2.4, Rad51 HR inh 1.1, bCat nuc transl 1.6, MT stabilize HCS 7.0 and Dynein transport 0.959.
For COc1ccc(-c2nnc(SCC(=O)Nc3ncc(C)s3)n2-c2ccccc2)cc1OC the results were TbHK1 inh 7.6, Rad51 HR inh -8.1, bCat nuc transl 31.8, MT stabilize HCS 58.5* and Dynein transport 2.92.
O=c1/c(=C/c2ccc(O)c([N+](=O)[O-])c2)sc2nc3ccccc3n12 was read as TbHK1 inh 78.1*, Rad51 HR inh 2.9, bCat nuc transl 0.7, MT stabilize HCS 4.6 and Dynein transport 2.14.
Screening Oc1ccc2ccccc2c1/C=N/c1nc2c(s1)CCCC2 returned TbHK1 inh -7.1, Rad51 HR inh -9.1, bCat nuc transl -3.9, MT stabilize HCS 1.9 and Dynein transport -0.369.
For O=C(O)C1NCCc2ccccc21 (stereo unspecified) the results were TbHK1 inh -1.7, Rad51 HR inh -3.5, bCat nuc transl 2.0, MT stabilize HCS 3.9 and Dynein transport 2.5.
O=C(N/N=C/c1cccs1)c1n[nH]c2c1CCC2 was read as TbHK1 inh -23.1, Rad51 HR inh -2.8, bCat nuc transl 0.3, MT stabilize HCS 25.3* and Dynein transport -0.603.
Screening CCOC(=O)COc1cc(-n2c(=S)[nH]c3cc(OC)c(OC)cc3c2=O)c(Cl)cc1Cl returned TbHK1 inh -12.4, Rad51 HR inh 25.5, bCat nuc transl -1.5, MT stabilize HCS 9.2* and Dynein transport 0.0148.
`COc1ccc(-c2csc(NC(=S)NC(=O)/C=C/c3ccco3)n2)cc1OC` gave TbHK1 inh -40.4, Rad51 HR inh 2.9, bCat nuc transl 52.5*, MT stabilize HCS 2.5 and Dynein transport -0.722.
CSc1nc(-c2ccco2)nn1C(=O)Cc1ccccc1 was read as TbHK1 inh 5.1, Rad51 HR inh -6.1, bCat nuc transl 2.7, MT stabilize HCS 3.2 and Dynein transport 1.64.
COc1cc(C(=O)O)ccc1OCc1c(C)noc1C was read as TbHK1 inh -8.4, Rad51 HR inh -2.2, bCat nuc transl 1.6, MT stabilize HCS 1.3 and Dynein transport 0.0875.
For Cc1cc(C)n(-c2nc3ccccc3nc2Nc2ccc3c(c2)OCO3)n1 the results were TbHK1 inh -5.4, Rad51 HR inh -2.8, bCat nuc transl -3.4, MT stabilize HCS 4.7 and Dynein transport 0.521.
`CSc1cc(-c2ccccc2)n(Cc2ccccc2Cl)c(=O)c1C#N` gave TbHK1 inh -20.7, Rad51 HR inh 3.5, MT stabilize HCS 43.4* and Dynein transport 0.181.
Screening N=C1C(c2nc3ccccc3c(=O)[nH]2)=C(O)CN1c1ccccc1 returned TbHK1 inh -6.8, Rad51 HR inh -3.5, MT stabilize HCS 41.5* and Dynein transport 0.467.
CCN(CC)c1ccc2cc(-c3nnc(-c4ccc(Br)cc4)o3)c(=O)oc2c1 was read as TbHK1 inh 25.7, MT stabilize HCS 2.4 and Dynein transport -5.72*.
COCCN(C(=O)CC(C)(C)C)c1nnc(-c2cccnc2)s1 was read as TbHK1 inh -2.8, Rad51 HR inh -1.7, bCat nuc transl -0.7, MT stabilize HCS 3.3 and Dynein transport -0.515.
Screening CC/C(=N\NC(=O)CCC(=O)NCc1ccccc1)c1ccc(O)cc1 returned TbHK1 inh -8.9, Rad51 HR inh 9.6, bCat nuc transl 42.8, MT stabilize HCS 11.6* and Dynein transport -0.842.
O=C(/C=C/c1ccco1)NC(=S)Nc1ccc(N2CCOCC2)c(Cl)c1 was read as TbHK1 inh -0.6, Rad51 HR inh 2.7, bCat nuc transl -0.2, MT stabilize HCS 48.1* and Dynein transport 0.256.
Screening O=C(COC(=O)CCCN1C(=O)c2cccc3cccc(c23)C1=O)Nc1cccc(Br)c1 returned TbHK1 inh 1.2, Rad51 HR inh -1.2, MT stabilize HCS 13.1* and Dynein transport 0.593.
For O=C(NC(=S)Nc1cccc(Cl)c1N1CCCCC1)c1ccc2c(c1)OCCO2 the results were TbHK1 inh -5.6, Rad51 HR inh 10.3, bCat nuc transl 85.9*, MT stabilize HCS 29.0* and Dynein transport 0.89.
`Cc1ccc(NC(=O)CO/N=C/c2ccccc2C)c(C)c1` gave TbHK1 inh 9.1, Rad51 HR inh -3.8, bCat nuc transl 2.0, MT stabilize HCS 3.5 and Dynein transport 1.03.
For O=C(O)C(=O)/C(=C\c1ccccc1)c1ccc2ccccc2n1 the results were TbHK1 inh -11.7, Rad51 HR inh -6.5, MT stabilize HCS 3.4 and Dynein transport -0.209.
`CCCCNc1nc(-c2ccccc2)c(C(=O)OCC)cc1C#N` gave TbHK1 inh -2.8, MT stabilize HCS 35.0* and Dynein transport -0.692.
`O=C(/C=C/c1cccs1)N1CCN(c2ccc(O)cc2)CC1` gave TbHK1 inh -14.3, Rad51 HR inh 40.6*, bCat nuc transl 1.5, MT stabilize HCS 2.8 and Dynein transport -0.247.
`COc1cc(C2Nc3cccc4cccc(c34)N2)cc(OC)c1OC(C)=O` gave TbHK1 inh -10.2, bCat nuc transl -1.1, MT stabilize HCS 16.1* and Dynein transport -1.76.
`CCN1CCN(CC(=O)N2N=C(c3cccs3)CC2c2ccc(OC)cc2)C(=O)C1=O` (stereo unspecified) gave TbHK1 inh -4.9, Rad51 HR inh -10.2, bCat nuc transl 1.8, MT stabilize HCS 5.1 and Dynein transport 2.01.
`Cc1cccc(Sc2ccc([N+](=O)[O-])cc2[N+](=O)[O-])n1` gave TbHK1 inh -17.9, Rad51 HR inh 2.7, bCat nuc transl 2.1, MT stabilize HCS 5.3 and Dynein transport -0.101.
Screening COc1cccc(C2NC(=O)NC(C)=C2C(=O)Nc2ccc(C)cc2)c1 (stereo unspecified) returned TbHK1 inh -1.6, Rad51 HR inh -1.5, bCat nuc transl 0.6, MT stabilize HCS 1.9 and Dynein transport -0.533.
`Cc1cc(C)nc(-n2nc(C)cc2NC(=O)c2cccc(S(=O)(=O)N(C)C)c2)n1` gave Rad51 HR inh -8.5 and bCat nuc transl -6.9.
Screening COC(=O)C1=C(C)NC2=C(C(=O)CC(c3cccs3)C2)C1c1ccsc1 (stereo unspecified) returned TbHK1 inh -4.1, Rad51 HR inh -1.7, bCat nuc transl -2.8, MT stabilize HCS 26.3* and Dynein transport 1.22.
Cc1noc(C)c1COc1ccc(C(=O)OCC(=O)c2ccc3c(c2)OCCO3)cc1 was read as TbHK1 inh 13.5, Rad51 HR inh 6.8, bCat nuc transl -2.4, MT stabilize HCS 5.6 and Dynein transport -1.38.
